≈ marks a conversion by molar mass, not a printed value.
Tests used:
[1] = Inhibition of TNKS in human SW480 cells assessed as degradation of total pool of beta-catenin after 40 to 48 hrs; assay type: cell-based
Method in brief: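 SW480 cells were seeded at 10 000/well in MEMα with 10% HI FBS, GlutaMAX, pyruvate and 10 mM HEPES. They were treated with a 10-point, 3-fold dilution series at 0.1% final DMSO for 40–48 h at 37 °C, then lysed. Total β-catenin was measured by MSD sandwich immunoassay (polyclonal capture, SULFO-TAG mAb detection).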

[2] = molecular target: T1, Poly [ADP-ribose] polymerase tankyrase-1 (Homo sapiens, UniProt O95271); assay: Inhibition of 6x-His-tagged TNKS1 (unknown origin) after 60 mins
T1 sequence (O95271 whole entry): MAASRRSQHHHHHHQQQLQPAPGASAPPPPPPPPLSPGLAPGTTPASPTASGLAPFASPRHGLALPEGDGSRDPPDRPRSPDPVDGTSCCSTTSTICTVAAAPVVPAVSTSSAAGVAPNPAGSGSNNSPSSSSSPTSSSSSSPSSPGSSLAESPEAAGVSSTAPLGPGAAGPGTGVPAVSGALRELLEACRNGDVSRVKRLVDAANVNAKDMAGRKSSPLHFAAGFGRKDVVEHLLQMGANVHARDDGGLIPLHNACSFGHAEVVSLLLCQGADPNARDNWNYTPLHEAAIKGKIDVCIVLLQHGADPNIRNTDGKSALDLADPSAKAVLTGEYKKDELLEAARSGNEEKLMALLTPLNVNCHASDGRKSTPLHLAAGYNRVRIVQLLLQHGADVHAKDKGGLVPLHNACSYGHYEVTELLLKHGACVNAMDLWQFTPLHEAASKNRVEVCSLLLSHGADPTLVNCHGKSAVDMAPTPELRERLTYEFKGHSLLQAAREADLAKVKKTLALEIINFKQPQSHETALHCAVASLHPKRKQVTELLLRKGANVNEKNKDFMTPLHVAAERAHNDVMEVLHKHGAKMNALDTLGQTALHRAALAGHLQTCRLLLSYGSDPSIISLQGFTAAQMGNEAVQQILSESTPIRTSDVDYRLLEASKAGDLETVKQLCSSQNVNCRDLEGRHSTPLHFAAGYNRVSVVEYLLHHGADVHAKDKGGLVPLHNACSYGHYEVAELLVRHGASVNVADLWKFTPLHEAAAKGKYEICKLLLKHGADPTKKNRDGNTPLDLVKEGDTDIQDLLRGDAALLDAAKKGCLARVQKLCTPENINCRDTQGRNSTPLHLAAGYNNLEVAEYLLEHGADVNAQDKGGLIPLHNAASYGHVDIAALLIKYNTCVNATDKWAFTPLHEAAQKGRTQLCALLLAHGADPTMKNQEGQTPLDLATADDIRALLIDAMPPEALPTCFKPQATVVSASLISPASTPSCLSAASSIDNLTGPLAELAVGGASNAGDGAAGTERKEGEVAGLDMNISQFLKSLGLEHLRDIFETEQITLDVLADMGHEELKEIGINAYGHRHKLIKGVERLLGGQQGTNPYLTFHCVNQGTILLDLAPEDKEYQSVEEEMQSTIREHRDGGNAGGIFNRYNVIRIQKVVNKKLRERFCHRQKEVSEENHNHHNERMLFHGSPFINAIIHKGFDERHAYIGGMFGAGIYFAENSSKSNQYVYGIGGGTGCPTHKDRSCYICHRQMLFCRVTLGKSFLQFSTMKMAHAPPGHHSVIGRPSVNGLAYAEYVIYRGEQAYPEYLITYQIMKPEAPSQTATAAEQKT

[3] = Half life in CD-1 mouse plasma at 1 uM by LC-MS/MS analysis; assay type: ADME, cell-free
Method in brief: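 Lithium-heparinized CD-1 mouse plasma was spiked with 1 μM substrate and incubated at 37 °C for 3 h, sampling at 0, 0.167, 1, 2 and 3 h (n = 2). Samples underwent acetonitrile protein precipitation with tolbutamide as internal standard. Analysis was by reversed-phase UPLC-ESI-MS/MS in MRM mode.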

[4] = Intrinsic clearance in rat liver microsomes at 1 uM after 30 mins; assay type: ADME; conditions: read-out: CLH
Method in brief: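 Substrate depletion in rat liver microsomes: 0.25 mg protein/mL, 1 mM NADPH and 2 mM MgCl2 in 50 mM potassium phosphate, pH 7.4, prewarmed to 37 °C. Test compound was added to a final 1 μM, and parent loss was measured after 30 min at 37 °C.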

[5] = Solubility in fasted state simulated intestinal fluid at pH 6.8; assay type: ADME
[6] = AUC (0 to infinity) in CD-1 mouse at 30 mg/kg, po; assay type: ADME, organism-based; parameters: time infinity, dose 30 mg/kg, route oral; conditions: plasma
Method in brief: (§1)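 Male CD-1 mice given a single oral dose of 30 mg/kg. Vehicle was 10% Pluronic F68, 30% HPBCD and 60% water, pH adjusted to 10.0 with NaOH for most compounds or to 2.5 with methanesulfonic acid for one. Mean plasma PK parameters were reported.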

[7] = Inhibition of TNKS in human SW480 cells assessed as accumulation of axin-2 into cytoplasmic foci after 24 hrs by Hoechst dye-based assay; conditions: SW480, 24 h
[8] = Half life in rat at 0.5 mg/kg, iv; assay type: ADME, organism-based; parameters: dose 0.5 mg/kg, route intravenous; conditions: in vivo
Method in brief: (§2)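 Male rats received a single intravenous dose of 0.5 mg/kg. Mean clearance, steady-state volume of distribution and half-life were reported.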

[9] = Tmax in CD-1 mouse at 30 mg/kg, po; assay type: ADME, organism-based; parameters: dose 30 mg/kg, route oral; conditions: in vivo; method in brief: as §1
[10] = Fraction unbound in mouse plasma at 5 uM after 5 hrs by equilibrium dialysis method; assay type: ADME, cell-free
Method in brief: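 Mouse plasma was spiked to a final 5 μM and equilibrium-dialyzed against plasma water (ultrafiltrate) for 5 h at 37 °C in a CO2 incubator, using a rapid equilibrium dialysis device. Fraction unbound was determined in duplicate.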

[11] = Volume of distribution at steady state in rat at 0.5 mg/kg, iv; assay type: ADME, organism-based; parameters: dose 0.5 mg/kg, route intravenous; conditions: in vivo, read-out: Vdss; method in brief: as §2
[12] = Inhibition of TNKS in human DLD1 cells expressing APC mutant assessed as inhibition of super-Topflash reporter gene transcription after 40 to 48 hrs by dual-glo luciferase reporter gene assay; assay type: cell-based; conditions: DLD-1
Method in brief: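 DLD-1 cells carried an 8× TCF-driven firefly luciferase and an EF1a-driven Renilla luciferase, and were seeded at 10 000/well in RPMI with 10% FBS without antibiotics. A 10-point, 3-fold dilution series starting at 10 μM was applied for 40–48 h at 37 °C. Firefly and Renilla activities were read with Dual-Glo reagents.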

[13] = Cmax in CD-1 mouse at 30 mg/kg, po; assay type: ADME, organism-based; parameters: dose 30 mg/kg, route oral; conditions: in vivo; method in brief: as §1
[14] = Clearance in rat at 0.5 mg/kg, iv; assay type: ADME, organism-based; parameters: dose 0.5 mg/kg, route intravenous; conditions: in vivo; method in brief: as §2

IC50 [1] [nM] | IC50 [2] [nM] | microsomal CLint at 1 µM [4] [µL/min/mg] | Compound | also measured
47.8 |  |  | N#Cc1cccc(O[C@H]2CC[C@H](NC(=O)CCSc3nc4ccccc4c(=O)[nH]3)CC2)c1 | 
 | > 46000 |  | COc1ccccc1NS(=O)(=O)c1ccc(NC(=O)CCc2nc3ccccc3c(=O)[nH]2)cc1 | 
7720 | 860 |  | O=C(CCc1nc2ccccc2c(=O)[nH]1)Nc1ccc(-c2nc3ccccc3o2)cc1 | 
> 10000 | 640 |  | O=C(CCc1nc2ccccc2c(=O)[nH]1)Nc1ccc(-c2c[nH]c(-c3ccccc3)n2)cc1 | half-life at 1 µM [3]: 0.883 h
 | 160 |  | Cc1ccnc2c(NC(=O)c3ccc(N4C(=O)[C@@H]5[C@H](C4=O)[C@@H]4C=C[C@H]5C4)cc3)cccc12 | 
 | 1750 |  | COc1cccc(C)c1NC(=O)c1ccc(NC(=O)CCc2nc3ccccc3c(=O)[nH]2)cc1 | half-life at 1 µM [3]: 4.5 h
16.7 |  |  | O=C(CCSc1nc2ccccc2c(=O)[nH]1)N[C@H]1CC[C@H](Oc2ccc(F)cc2)CC1 | 
17 |  | 20 | O=C(CCCc1nc2ccccc2c(=O)[nH]1)N[C@H]1CC[C@H](c2nnc(-c3ccccc3)o2)CC1 | solubility [5]: 11 µg/mL (≈ 24 µM)
100 |  | 159 | O=C(CCCSc1nc2ccccc2c(=O)[nH]1)N[C@H]1CC[C@H](c2nnc(-c3ccccc3)o2)CC1 | solubility [5]: 1 µg/mL (≈ 2.04 µM)
2130 |  | < 14 | O=C(CCSc1nccc(=O)[nH]1)N[C@H]1CC[C@H](c2nnc(-c3ccccc3)o2)CC1 | solubility [5]: 53 µg/mL (≈ 125 µM)
120 |  |  | O=C(CCSc1nc2ccccc2c(=O)[nH]1)N[C@H]1CC[C@H](Oc2cccc(Cl)c2)CC1 | 
300 | 31 |  | COc1ccccc1NC(=O)[C@H]1CC[C@H](NC(=O)CCc2nc3ccccc3c(=O)[nH]2)CC1 | half-life at 1 µM [3]: > 16.7 h
 | 7460 |  | COc1ccccc1NC(=O)[C@H]1CC[C@@H](NC(=O)CCc2nc3ccccc3c(=O)[nH]2)CC1 | half-life at 1 µM [3]: > 16.7 h
> 10000 | 1090 |  | Cn1c(-c2ccc(NC(=O)CCc3nc4ccccc4c(=O)[nH]3)cc2)nc2ccccc21 | half-life at 1 µM [3]: > 8.33 h
6.9 |  |  | O=C(CCSc1nc2ccccc2c(=O)[nH]1)N[C@H]1CC[C@H](Oc2ccncc2)CC1 | AUC(0-inf) [6]: 11.5 µM·h; EC50 [7]: 6.8 nM; half-life [8]: 0.7 h; Tmax [9]: 0.67 h; fraction unbound at 5 h, 5 µM [10]: 0.032; Vd [11]: 0.4 L/kg; IC50 [12]: 0.7 nM; Cmax [13]: 7 µM; clearance [14]: 11 mL/min/kg
500 |  | > 399 | O=C(C[C@H]1CCCN1Cc1nc2ccccc2c(=O)[nH]1)N[C@H]1CC[C@H](c2nnc(-c3ccccc3)o2)CC1 | solubility [5]: 42 µg/mL (≈ 81.9 µM)

IC50 [1] [nM] | IC50 [2] [nM] | microsomal CLint at 1 µM [4] [µL/min/mg] | Compound | also measured
1170 |  | 206 | O=C(N[C@H]1CC[C@H](c2nnc(-c3ccccc3)o2)CC1)[C@@H]1CCCN(Cc2nc3ccccc3c(=O)[nH]2)C1 | solubility [5]: 43 µg/mL (≈ 83.9 µM)
 | > 46000 |  | O=C(CCc1nc2ccccc2c(=O)[nH]1)Nc1ccc(-c2nc(-c3ccccc3)no2)cc1 | 
3090 | 210 |  | COc1ccccc1NC(=O)c1ccc(NC(=O)CCc2nc3ccccc3c(=O)[nH]2)cc1C | half-life at 1 µM [3]: 0.717 h
1020 |  | < 14 | O=C(CCc1nc2c(c(=O)[nH]1)CCCN2)N[C@H]1CC[C@H](c2nnc(-c3ccccc3)o2)CC1 | 
20 |  |  | O=C(CCSc1nc2ccccc2c(=O)[nH]1)N[C@H]1CC[C@H](Oc2ccc(Cl)cc2)CC1 | 
410 |  |  | O=C(CCc1nc2ccccc2c(=O)[nH]1)Nc1ccc(-c2nnc(-c3ccccc3)o2)cc1 | EC50 [7]: 2450 nM; half-life at 1 µM [3]: 2.03 h
 | > 46000 |  | O=C(CCc1nc2ccccc2c(=O)[nH]1)Nc1ccc(-c2csc(-c3ccccc3)n2)cc1 | 
15.4 |  |  | O=C(CCSc1nc2ccccc2c(=O)[nH]1)N[C@H]1CC[C@H](Oc2ccccn2)CC1 | 
 | > 46000 |  | O=C(CCc1nc2ccccc2c(=O)[nH]1)Nc1ccc(-c2nc(-c3ccccc3)c[nH]2)cc1 | 
5680 | 400 |  | COc1ccccc1N(C)C(=O)c1ccc(NC(=O)CCc2nc3ccccc3c(=O)[nH]2)cc1 | half-life at 1 µM [3]: 0.633 h
91 |  | 20 | O=C(CSc1nc2ccccc2c(=O)[nH]1)N[C@H]1CC[C@H](c2nnc(-c3ccccc3)o2)CC1 | solubility [5]: 1 µg/mL (≈ 2.17 µM)
24.2 |  |  | N#Cc1cc(O[C@H]2CC[C@H](NC(=O)CCSc3nc4ccccc4c(=O)[nH]3)CC2)ccc1Cl | 
11 |  | 60 | O=C(CCSc1nc2c(c(=O)[nH]1)CCCC2)N[C@H]1CC[C@H](c2nnc(-c3ccccc3)o2)CC1 | AUC(0-inf) [6]: 5.3 µM·h; EC50 [7]: 14 nM; Tmax [9]: 3.23 h; fraction unbound at 5 h, 5 µM [10]: 0.012; solubility [5]: 8 µg/mL (≈ 16.7 µM); IC50 [12]: 1.3 nM; Cmax [13]: 3.6 µM
8.1 |  |  | N#Cc1ccc(O[C@H]2CC[C@H](NC(=O)CCSc3nc4ccccc4c(=O)[nH]3)CC2)cc1Cl | AUC(0-inf) [6]: 100 µM·h; EC50 [7]: 8.4 nM; Tmax [9]: 1.58 h; fraction unbound at 5 h, 5 µM [10]: 0.002; IC50 [12]: 1.1 nM; Cmax [13]: 15.1 µM
1950 |  | 24 | O=C(CCc1nc2ncccc2c(=O)[nH]1)N[C@H]1CC[C@H](c2nnc(-c3ccccc3)o2)CC1 | 
80 |  | < 14 | O=C(CCc1nc2ccccc2c(=O)[nH]1)N[C@H]1CC[C@H](c2nnc(-c3ccccc3)o2)CC1 | EC50 [7]: 640 nM; half-life at 1 µM [3]: > 8.33 h; solubility [5]: 16.2 µg/mL (≈ 36.5 µM)

From ChEMBL document CHEMBL3108694, “Development of novel dual binders as potent, selective, and orally bioavailable tankyrase inhibitors” (J Med Chem, 2013)
